Target: T1, Glucagon-like peptide 1 receptor (Rattus norvegicus, UniProt P32301)
T1 sequence (P32301 whole entry): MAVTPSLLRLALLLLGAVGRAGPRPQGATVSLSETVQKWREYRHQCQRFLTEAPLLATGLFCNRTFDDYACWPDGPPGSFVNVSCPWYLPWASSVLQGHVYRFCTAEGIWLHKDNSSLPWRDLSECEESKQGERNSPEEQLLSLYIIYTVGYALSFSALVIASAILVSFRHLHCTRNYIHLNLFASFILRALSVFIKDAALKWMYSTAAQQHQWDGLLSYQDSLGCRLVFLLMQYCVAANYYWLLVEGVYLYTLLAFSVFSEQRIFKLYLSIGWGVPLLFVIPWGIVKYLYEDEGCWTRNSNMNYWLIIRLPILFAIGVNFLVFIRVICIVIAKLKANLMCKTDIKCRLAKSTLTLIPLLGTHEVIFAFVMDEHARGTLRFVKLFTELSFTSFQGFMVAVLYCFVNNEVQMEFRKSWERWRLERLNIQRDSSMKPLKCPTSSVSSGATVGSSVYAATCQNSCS
Test: Positive allosteric modulator activity at GLP-1R in rat INS1 beta-cells assessed potentiation of GLP-1(7-36)NH2 induced insulin secretion at 0.1 nM incubated for 30 mins in presence of exendin(9-39)NH2 by ELISA
Summary of the method: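 Rat INS-1E cells in RPMI 1640 with 10% fetal calf serum at 37 °C, 7.5% CO2. Cells were detached, washed and plated at 100,000 cells/well, then held in glucose-free medium for 1.5 h. […] Insulin in the medium was read by ELISA; data are triplicate.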

IC50: 6.3 nM
Structure (SMILES): FC(F)(F)c1ccc(-c2noc(CN3CCCC(CN4CCOCC4)C3)n2)cc1 (stereo unspecified)

— BindingDB's records for PubMed 35349261 (Hospital Regional Universitario, 2022)
